Test results as given in the EternaBench riboswitch data.

Tested on: MS2 coat protein
Experiment: apparent Kd, MS2 coat protein; higher = weaker binding; RNA-MaP array; FMN 200 µM where present
Method in brief: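 Apparent Kd: the median of filtered binding-curve fits from single clusters. Designs were transcribed on Illumina sequencing-chip clusters by stalled E. coli RNA polymerase and titrated with SNAP-549-labelled MS2 coat protein from 0.7 or 1.5 nM, doubling to 3 µM, in 100 mM Tris-HCl pH 7.5, 80 mM KCl, 4 mM MgCl2, BSA, DTT, yeast tRNA and Tween-20. Each series ran without and then with constant ligand, and green signal was normalised to red-channel RNA signal and control-cluster median Fmax.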

[1] = designed as: OFF switch for flavin mononucleotide, no ligand
[2] = ligand present: flavin mononucleotide, designed as: OFF switch for flavin mononucleotide
[3] = designed as: ON switch for flavin mononucleotide, no ligand
[4] = ligand present: flavin mononucleotide, designed as: ON switch for flavin mononucleotide

Row | Sequence | apparent Kd [1] [nM] | apparent Kd [2] [nM] | apparent Kd [3] [nM] | apparent Kd [4] [nM]
1 | CUGCCUUAUGUAGGAUAUGCAUAGCGUUGCUAUGCAGAAGGACAUGAGGAUCACCCAUGUAUGUUAUCAAUACAUAUCUGGCAG | 16.9 | 53.2 | – | –
2 | GUGGUGCAUAUACGUGGAGGUACAUGAGGAUCACCCAUGUAAGAGGAUAUGCGGAUACUAGCUCAGCAGAAGGCUUACAAAUGA | 13.1 | 51.5 | – | –
3 | AAAUAAAGCAGUGUGGUAAGAUCACAUGAGGAUCACCCAUGUAAGGAUAUCUGUCCUAAAAGGACAGAGAAGGUACGUCACUGC | 18.9 | 79.6 | – | –
4 | CGCUACGUUUCGUAGCAGUGUCAUCGAGAAGGCCCUGACAUGAGGAUCACCCAUGUUCCUGAAAAGGAGGAUAUCGAUGAUACA | – | – | 8.86 | 7.04
5 | UUUUAACAUGAGGAUCACCCAUGUGAGGAUAUCGAAAUUUAUAUUAAUAUUUAUUAAUCGAGAAGGCACAUUUU | 93.7 | 122 | – | –
6 | AAAAGGGCAGGAUAUACAUGAGGAUCACCCAUGUGAAAAAAAAAAAAAAAAAAAAAGUGUAGAAGGGUCAAAAA | 74 | 76 | – | –
7 | UUUUAACAUGAGGAUCACCCAUGUGAGGAUAUCGUUAUUUAUAUUAAUAUUAAUAAAACGAGAAGGCACAUUUU | 112 | 141 | – | –
8 | GACUUGCGCACAGGAUAUCCACGGAGCGGACGUGGAGAAGGGUGACAUGAGGAUCACCCAUGUACGUAAGUCUGGAUCACUUCC | – | – | 49.9 | 37.9
9 | GCUAUAGAUGUAGGAUAUCAUAUAGAAGCUAUGUGAGAAGGACAUGAGGAUCACCCAUGUCAAUGGAUGGAGAGAAGUUAUGGC | 75.3 | 104 | – | –
10 | AAAUAAACUACGAAGAUAUCCUCACAUGAGGAUCACCCAUGUCAGGAUAUUUGUCCUAAAAGGACAGAGAAGGGACAUCGUAGA | 5.15 | 11.4 | – | –
11 | ACAACUAAGCAGAAGGCAGUCAUAGCAUUCGUCAUGUAGACAUGAGGAUCACCCAUGUAUAGUGCUGAGGAUAUGCUUGGUUAG | 11.3 | 9.47 | – | –
12 | UAAAUAUUAAAAGGAUAUUCAUACCGGAAACGGACAUGAGGAUCACCCAUGUGGCGAAAGCCUUGGGAGAAGGUAUUAUAAAAU | – | – | 333 | 248
13 | GUAGUGCUCAUAGGAUAUCGGGAACGACUUAGACAGGUCGUACAUGAGGAUCACCCAUGUAAAGUCGAGAAGGGUGAUCACGCC | – | – | 592 | 160
14 | ACGGCAGUCAGAGGAUAUGGUUACAUGAGGAUCACCCAUGUCAAGGGUCUAAUUAGGUAUAACUACCAGAAGGCUGAAGGCCUA | 64.5 | 102 | – | –
15 | UUAUUCUAUAUAGGAUAUUGAUGUAAUUUAUUUCAAGAAGGAUAUACAUGAGGAUCACCCAUGUUGGAUAGGGUUAGUUUGUUU | – | – | 81.1 | 91.1
16 | ACAUGAGGAUCACCCAUGUUCACAUAGGAUAUUGAUUUUAUUGGUUUUAGAAUAGUAAUUAACCUCAAGAAGGAUGCCAGUUGU | – | – | 11.1 | 9.31
17 | CUUGUGUUAGGAUAUGCGCCCUGAAGAAGCAGGGCCAGAGAGCAGAAGGAACAUGAGGAUCACCCAUGUGUGAC | 60.3 | 51.2 | – | –
18 | CUUUUGUGAGGAUAUUCGUAGUAGGGUCAUGGCACUAUUACGGAGAAGGCACAUGAGGAUCACCCAUGUACCUU | 15.1 | 26.4 | – | –
19 | GAGUGGUGGAGAGGAUAUGCAUUGUUAUUCACUGUAGAAGGUUCUAACAUGAGGAUCACCCAUGUAGGACUAUUCCUGUGUUUU | – | – | 13.5 | 11.1
20 | GGCGUGUUAGGAUAUCGCGGCGGCGGCGUUUGUUGUUGUUGUGAGAAGGAACAUGAGGAUCACCCAUGUAUGCC | 34.8 | 55 | – | –
21 | GGAGAUACAUGAGGAUCACCCAUGUAGGAUAUCGGGUAUAUAUAUGGCGAAAGCCAUAUAUAUACCGAGAAGGGCGUACACACC | 8.59 | 8.11 | – | –
22 | UGGUACUAGGGAGGAUAUGGGAAGAUACAUGAGGAUCACCCAUGUUUAAGAAUGCCGAGAGGCAACUAGAAGGCCCUAGCACCU | – | – | 426 | 19
23 | UCGGCGCGAGGAUAUGCGGUUGCUUGGUAGGGUCGGAGCGUACAUGAGGAUCACCCAUGUAGAAGGCGCGCCGC | 18.8 | 25 | – | –
24 | UGGUCAUCAUCAGGAUAUUAACAUGGGCUACAUUAAGAAGGGAUAGUGGGAGAGGAAGUGAAACAUGAGGAUCACCCAUGUUGU | – | – | 32.9 | 16.2
25 | UGGAUGGUAUGAGGAUAUGCGCGUGAAACGCGCGCAGAAGGCAUGUCAAUAGACAUGAGGAUCACCCAUGUAUUAUCCAUCCAA | – | – | 258 | 15.8
26 | UGGGACUAGGGAGGAUAUGGGAAGAUACAUGAGGAUCACCCAUGUUUAAGAAUGCCGAGAGGCAACUAGAAGGCCCUAGUACCU | – | – | 446 | 20.4
27 | GUUAAACAUGAGGAUCACCCAUGUAAGGAUAUGCUGCGGUAGAGAUGAAGUGAAUGCAGCAGAAGGUACAAUUG | 124 | 109 | – | –
28 | CAUGUCCUCGCAGGAUAUGCUGGACUUUGUCCAGCAGAAGGGUGAUAACAUGAGGAUCACCCAUGUGGACAUGAUAUAUUUAAU | – | – | 28.1 | 1720

Row | Sequence | apparent Kd [1] [nM] | apparent Kd [2] [nM] | apparent Kd [3] [nM] | apparent Kd [4] [nM]
29 | ACCUAUGAGGAGGAUAUACGGUGCGAAAGGAAGGUAGAAGGCUUCACAUGAGGAUCACCCAUGUCUAUAAGCGA | 30.9 | 29.5 | – | –
30 | AUAUGGAAUACAGGAUAUGUAAGUUUUAAGUGUAUUGGUUAUUACUUAACAACAGAAGGGUAUUACAUGAGGAUCACCCAUGUA | – | – | 12.8 | 10
31 | UGUCGGAGCAGAGGAUAUUACAUGAGGAUCACCCAUGUAUGAACCAAUAGCUGGAAACAGCAAGGUAAGAAGGCUGCUCCGACA | 5.24 | 9.98 | – | –
32 | CUUUCAUUUUAGGAUAUCGAGUUGGCGAUAGCUCGAGAAGGGAAUACAUGAGGAUCACCCAUGUCGGGUCACGU | 177 | 173 | – | –
33 | UGCCAGUUAGGAUAUGCACGCGCCGGUGACCUGCUACGGCUACAUGAGGAUCACCCAUGUAGAAGGAACUGGGC | 19.6 | 20.2 | – | –
34 | AAUUAGGUCACAGGAUAUACAUCAUCCAUAGAUGUAGAAGGGUGUCAAAGUAAUAUCUGACAUGAGGAUCACCCAUGUUUCCAC | – | – | 23.3 | 9.28
35 | AGUAAGAUGCAGAAGGUGUCAGCGAGAGCUGCGACAUGAGGAUCACCCAUGUACCAGUGAGGGUACAAGGAUAUGCAUCUUACA | – | – | 243 | 19.3
36 | GGAUCUGAAACAGAUCCAAUACGAACAUGAGGAUCACCCAUGUAGGAUAUGCUACUCAAAGAGUAGCAGAAGGACAUGUGUCUU | 24.3 | 147 | – | –
37 | CGGUCGAUGUAAGGAUAUCGACUGGAUAACAGUCGAGAAGGUACAUGAGGAUCACCCAUGUAAUCCAAUAAUAAAUAACGACCG | 11.4 | 23.2 | – | –
38 | CCGUAAGAGCGGACAUGAGGAUCACCCAUGUAAGAGUCAUCCAGAAGGUCAGCGCUAAAUGGAAUGAAGGAUAUGGAGUGGGUC | – | – | 668 | 357
39 | GGGUGGGUACAGAAGGGAGUGAUGGGUUUUUGGUUUGACAUGAGGAUCACCCAUGUUUAUCUGGUUCAGGAUAUGUAGUGGUGG | – | – | 149 | 97.3
40 | GUCACACACCGCUCCGUGUCUGACAUGAGGAUCACCCAUGUGAGAAGGUAGCGUCGCAGUGACGUUAAGGAUAUCACGUACAGA | 4.81 | 5.2 | – | –
41 | AAGGUGUUAGGAUAUCGGAGUUUGAGGCAGACGGGAAUUUUCGAGAAGGAACAUGAGGAUCACCCAUGUAGUAU | 24.1 | 24.8 | – | –
42 | ACCAGGGAUUCAGGAUAUAUUAGCCGAGGCCGCGUAGAAGGGAAAUCCUGACAUGAGGAUCACCCAUGUCGACCCGCCUUCCAA | – | – | 43.3 | 41.9
43 | UAGAAGUCAGGAUAUGCUGCUCGUCACUUGCGUGAUGAGUAGCAGAAGGGACAUGAGGAUCACCCAUGUAAAGC | 48.8 | 54.3 | – | –
44 | UGGUACAUCAUAGGAUAUCGUGUGUAAACAUGAGGAUCACCCAUGUCAUCCGAGAGUAUAUCGACCGAGAAGGGUGAUGUACCU | – | – | 24.1 | 33.3
45 | UAUAUAUAGUAAGGAUAUGUAUAUACUUUAUAAACAGAAGGUACUGACAUGAGGAUCACCCAUGUUUUAGUGUGGGCAUGUAGA | 75.9 | 102 | – | –
46 | AAGGACAGAGGAUAUACAUAGAUACAGAUUCAUGUAGAACUACAUGAGGAUCACCCAUGUAGAAGGCUGUCCUA | 30.7 | 285 | – | –
47 | GAAUUCGCAUGAGGAUAUGCACUCAUUUCAUGUGCAGAAGGUAUAUCAUUAGACAUGAGGAUCACCCAUGUAUUGGUCAAUAAC | – | – | 17.8 | 14.8
48 | GUCGAGUGAGGAUAUGGUGAGUAGUGCCAGAGCGCUGCUCACCAGAAGGCACAUGAGGAUCACCCAUGUAUGUC | 12.9 | 20.8 | – | –
49 | GCCCGUGCGGAGGAUAUUGAUAUCCCAGUCUAUCAAGAAGGCUGCACAUGAGGAUCACCCAUGUGACCUGUGCU | 18.8 | 51.7 | – | –
50 | CAGAUUUGCUAGAAGGGUGACAUGAGGAUCACCCAUGUGCGGGCAGACCUAUCUUCAUGCCCGCCACAGGAUAUAGCAAUUUGC | – | – | 36.6 | 17.9
51 | UCAACCAGCGCCAGUUGAACAUGAGGAUCACCCAUGUACUCCAGAAGGCCGCCCAAGAACGGAGUGGAGGAUAUGGAGGUUCUC | – | – | 28.5 | 18.4
52 | UCUGAGGUCACAGGAUAUCAUACGUCGGCACGUUGAGAAGGGUGACCGAGCUACAUGAGGAUCACCCAUGUGCUGUCGUAACAA | – | – | 85.4 | 164
53 | AGAGAGUGACAGAAGGGCAAGCUCGAUUGCGGAGAACGCGAUCGAGCUUGCAGGAUAUGUUGAACAUGAGGAUCACCCAUGUCA | – | – | 7.98 | 6.94
54 | AUGAGAAAAGCAGGAUAUCUAUUGUCUCAGAAACAUGAGGAUCACCCAUGUAGAGAAGGGCUAAGACUGACUCUUCGGAGUUGA | 10.6 | 9.46 | – | –
55 | GGAUCACAAAGUGAUCCAAUACGAACAUGAGGAUCACCCAUGUAGGAUAUGCUACUCAAAGAGUAGCAGAAGGACAUGUGCCUU | 35.4 | 296 | – | –
